Bioassay records: PubChem, several laboratories
HTR2A ag: mouse Htr2a agonists via beta-arrestin recruitment, primary screen, cell-based, luminescence; 5-hydroxytryptamine receptor 2A (Mus musculus), P35363; CHO-K1 mHTR2A beta-arrestin complementation; percent of 30 µM serotonin response; activation, % at 7.6 µM; hit rate 0.66% among 360,000; AID 624169, 2012;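 active means activation above a run cutoff, the mean activation of all tested compounds plus 3 SD, cut at about 14% in these data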
CXCR6 block: CXCR6 receptor inhibitors, primary screen, cell-based, beta-arrestin, luminescence, CHO-K1 PathHunter, 1536-well; inhibition, % at 20 µM; hit rate 0.36% among 360,000; AID 602244, 2012; in the data active means inhibition above about 34%, passing the limit was not always enough;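 further: antagonist mode with CXCL16 agonist at 10 nM final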
APJ agonist: agonists of human apelin receptor APJ, primary screen, CHO-K1 cells, PathHunter beta-arrestin, luminescence; P35414; 0% DMSO wells, 100% apelin; activation, % at 20 µM; hit rate 0.11% among 330,000; AID 2520, 2010;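 active means activation more than six SD over the plate average, tested at 20 µM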
Target sequence (P35414 whole entry, looked up): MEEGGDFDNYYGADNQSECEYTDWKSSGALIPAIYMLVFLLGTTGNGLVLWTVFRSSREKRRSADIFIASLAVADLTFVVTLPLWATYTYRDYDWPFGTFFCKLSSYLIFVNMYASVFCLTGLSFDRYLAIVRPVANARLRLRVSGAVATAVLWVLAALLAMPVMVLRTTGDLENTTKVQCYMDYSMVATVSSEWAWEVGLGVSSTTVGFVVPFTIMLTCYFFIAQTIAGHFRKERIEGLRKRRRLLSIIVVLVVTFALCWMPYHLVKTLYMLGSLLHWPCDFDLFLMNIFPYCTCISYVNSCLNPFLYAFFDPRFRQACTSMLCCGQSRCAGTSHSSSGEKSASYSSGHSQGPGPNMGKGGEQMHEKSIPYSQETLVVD
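Test system: CHO-K1 APJ beta-arrestin complementation cell line | Compound: Single test compound dose, 20 µM final, 1% DMSO | Incubation: Compound 90 min 25 °C, reagent 1 h | Measured by: beta-gal luminescence | Read-out basis: APJ–arrestin association signal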
CCR6 antagonist: CCR6 receptor antagonists, primary screen, cell-based, CHO-K1, luminescence, beta-arrestin, uHTS | AID 493098, 2011 | C-C chemokine receptor type 6 (Homo sapiens), P51684 | CHO-K1 CCR6 PathHunter beta-arrestin, CCL20-stimulated | hit rate 0.49% among 340,000 | inhibition, % at 20 µM;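 active means compounds whose inhibition of the agonist-driven luminescence signal at 20 µM reaches about 50%, limit read from the data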;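 further: cells stimulated with CCL20 at 14 nM final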
APJ antag: antagonists of human apelin receptor APJ, primary screen, CHO-K1 cells, beta-arrestin complementation, luminescence. P35414. inhibition, % at 20 µM. hit rate 0.32% among 330,000;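 active means inhibition above about 40% at 20 µM, limit read from the data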;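 further: cells challenged with 10 nM apelin-13 agonist together with compound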
EBI2 block: EBI2 receptor antagonists, beta-arrestin recruitment, primary screen, cell-based, luminescence, 7a,25-OHC stimulation, uHTS; AID 651636, 2012; hit rate 0.81% among 360,000; 7a,25-OHC stimulated; inhibition, % at 5 µM; G-protein coupled receptor 183 (Homo sapiens), P32249; in the data active means inhibition above about 38%;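 further: enzyme fragment complementation signal reports receptor beta-arrestin coupling in cells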
OPRM1 ag: OPRM1 agonists via beta-arrestin recruitment, confirmation, counter-screen for mouse HTR2A agonist project, cell-based, luminescence, single concentration. hit rate 5.3% among 2,300. shares compounds with HTR2A ag. U2OS OPRM1 beta-arrestin PathHunter; DMSO 0%, DAMGO 9.3 µM 100%. activation, % at 9.3 µM;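 active means mean activation above the mean of DMSO-only wells plus 3 SD, cut at about 0.5% in these data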
m5-HT2A ag conf: mouse HTR2A agonists, beta-arrestin recruitment, confirmation, cell-based, luminescence, CHO-K1 PathHunter, triplicate | shares compounds with HTR2A ag | activation, % at 7.6 µM | hit rate 19% among 2,300 | DMSO 0%, 30 µM serotonin 100%;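 active means mean activation across triplicates above the hit threshold derived in the original primary screen, cut at about 15% in these data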
Numbers stand for hits; – = inactive; · = not tested or not shown. Sampled rows, rich in hits. Any-hit rate of the full collection: about 2.1%.

SMILES	HTR2A ag	CXCR6 block	APJ agonist	CCR6 antagonist	APJ antag	EBI2 block	OPRM1 ag	m5-HT2A ag conf
Cc1ccccc1NC(=S)NCc1ccc2c(c1)cc(C)n2C	20	–	–	–	–	–	–	–
O=C(Nc1ccc(S(=O)(=O)N2CCCC2)cc1)C1CC(=O)N(c2ccccc2)C1 (stereo unspecified)	–	–	–	–	–	–	·	·
O=C(O)CCC(=O)N1CCc2cc(S(=O)(=O)N3CCN(c4ccc(F)cc4)CC3)ccc21	15	–	–	–	–	–	–	–
COCCNC(=O)COC(=O)/C=C/c1c(C)nn(Cc2ccc(Cl)cc2Cl)c1Cl	35	–	–	–	–	–	–	–
CCN(CC)C(=O)Oc1ccc(Cl)c2cccnc12	–	–	–	–	–	–	·	·
CCCCNC(=O)C1(C)CCCCN1C(=O)c1ccc2c(c1)CCO2 (stereo unspecified)	17.6	–	·	·	·	–	–	–
CCC(C)(C)NC(=O)CN(C(=O)C(=O)Nc1ccc2c(c1)OCCO2)N1CCOCC1	16.1	–	–	–	–	–	–	–
CN1C2CCC1CC(NS(=O)(=O)c1ccc(C#N)cc1)C2 (stereo unspecified)	16.4	–	–	–	–	–	–	–
CCOC(=O)[C@]12CCCC=C1N(CCc1ccc(OC)c(OC)c1)C(=O)[C@H](CC(=O)NCC13CC4CC(CC(C4)C1)C3)C2	–	·	·	·	·	–	·	·
COc1ccc(CCNC(=O)CC(C)S(=O)(=O)c2ccc3c(c2)NC(=O)CO3)cc1OC (stereo unspecified)	15	–	–	–	–	–	–	–
CCc1ccc(-c2cc(C(=O)NCCCn3ccnc3)c3ccccc3n2)s1	·	·	–	·	–	·	·	·
COC(=O)[C@]12CCCCC=C1N(Cc1ccccc1)C(=O)[C@H](CC(=O)N1CCCCC1)C2	–	–	·	·	·	–	·	·
Cc1ccccc1-n1c(SC(C)C(=O)NCC2CCCO2)nnc1-c1ccncc1 (stereo unspecified)	15	–	·	–	·	–	–	–
CCCCNS(=O)(=O)c1ccc(NS(=O)(=O)c2c(C)cc(C)cc2C)cc1	17.6	–	–	–	–	–	–	–
CCOC(=O)C1CCCN(C(=O)COc2ccc(C(=O)c3ccccc3)cc2)C1 (stereo unspecified)	–	–	–	–	–	–	·	·
Cc1ccc(C(=O)COC(=O)C(C)N2C(=O)C3C4CCC(C4)C3C2=O)cc1C (stereo unspecified)	–	–	–	–	–	–	·	·
Cn1c(N)c(N2CCCCC2)c(=O)n(CC(=O)Nc2cccc(C#N)c2)c1=O	20.0	–	–	–	–	–	–	–
Cc1ccc(NC(=O)c2ccc3ccccc3n2)cc1S(=O)(=O)N1CCOCC1	–	–	–	–	–	–	·	·
O=S(=O)(c1ccc(Cl)cc1)N1CCN(C2CCN(Cc3ccccc3)CC2)CC1	–	–	–	–	–	–	·	·
Cc1[nH]c2ccccc2c1C(=O)C(=O)NCCc1c[nH]c2ccccc12	15.1	–	–	–	–	–	–	–
COc1ccc(S(=O)(=O)Cc2ccc(C(=O)N3CCOCC3)o2)cc1	17	–	–	–	–	–	–	–
CCOC(=O)c1ccc(Nc2nc(C)cc(C)n2)cc1	–	–	·	–	·	–	·	·
COc1cc(/C=C2\N=C(C)OC2=O)cc(OC)c1OC	–	–	–	–	–	–	·	·
Cc1nnc(SCC(=O)N(C)c2c(N)n(Cc3ccccc3)c(=O)[nH]c2=O)n1Cc1ccccc1	29.4	–	–	–	–	–	–	–
CC[C@]12c3[nH]c4ccccc4c3CCN1C(=O)C(CC(=O)NCc1cccc(C(F)(F)F)c1)C[C@@H]2C(=O)N1CCN(C(=O)c2ccco2)CC1 (stereo partly specified)	22	–	–	–	–	–	–	–
SMILES	HTR2A ag	CXCR6 block	APJ agonist	CCR6 antagonist	APJ antag	EBI2 block	OPRM1 ag	m5-HT2A ag conf
CCOC(=O)C1=C(CS(=O)(=O)c2ccccc2)NC(=O)NC1c1ccc(OC)c(OC)c1 (stereo unspecified)	–	–	–	–	–	–	·	·
O=[N+]([O-])c1ccc(NN=Cc2cccc(O)c2)nc1	–	–	·	–	·	–	·	·
CCOc1ccc(N2C(=O)CC(N(CCc3ccc(OC)cc3)C(=O)/C=C/C(=O)O)C2=O)cc1 (stereo unspecified)	17	–	–	–	–	–	–	–
OCCN1CCN(c2ncnc3scc(-c4ccc(F)cc4)c23)CC1	16	–	–	–	–	–	–	–
COC(=O)C1=C(C)NC(=O)CC1c1cccc(Cl)c1Cl (stereo unspecified)	24	–	–	–	–	–	–	–
COc1ccc(F)cc1C(=O)C1CCCN(Cc2ccc3c(c2)OCCO3)C1 (stereo unspecified)	26.2	–	–	–	–	–	2.8	28.4
Cc1ccc(C(=O)Nc2ccc(N3CCN(C)CC3)nc2)cc1	–	–	–	–	–	–	·	·
CC1(C)C2CCC1(C)C(Nc1ccccc1)C2 (stereo unspecified)	–	–	–	–	–	–	·	·
Cc1nc2c3cnn(-c4ccccc4)c3ncn2n1	–	–	–	–	–	–	·	·
COCCN=c1scc(-c2cccs2)n1/N=C(\C)c1ccco1	–	–	–	–	–	–	·	·
CCOc1ccc(-c2cc(C(=O)N3CCCC3)c3ccccc3n2)cc1	15	–	–	–	–	–	–	–
Cc1cc(CNC(=O)COc2ccccc2)c2ccccc2n1	16	–	·	–	·	–	–	–
O=C(NCC(=O)N1CCN(S(=O)(=O)c2ccc3c(c2)OCCO3)CC1)c1ccccc1F	15.5	–	–	–	–	–	–	–
CC(C)/C=C1\CCCCC1N(C)C(=O)NC(C)C (stereo unspecified)	28	–	–	–	–	–	–	–
C=CCn1c(SCC(=O)NCC(=O)OCC)nnc1-c1cccc(OC)c1	20	–	–	–	–	–	–	–
CC(C)(C)C(=O)N(Cc1nc2ccccc2c(=O)[nH]1)Cc1cccs1	14.7	–	–	–	–	–	–	–
CC(=O)Nc1nc(C)c(Oc2cccc(C(F)(F)F)c2)c(=O)[nH]1	–	–	–	–	–	–	·	·
